Test results: ChEMBL document CHEMBL3785075, “Novel Water-Soluble Amphotericin B-PEG Conjugates with Low Toxicity and Potent in Vivo Efficacy” (J Med Chem, 2016)
Converted amounts (≈) assume the structure as drawn. The source made the active and inactive calls. The rule behind the calls is not given here.

Experiments:
[1] = Toxicity in iv dosed ICR mouse; type: organism-based; conditions: in vivo
[2] = Elimination rate constant in ICR mouse at 1 mg/kg, iv by HPLC analysis; type: ADME, organism-based; conditions: in vivo
Candida albicans [3] = experiment: Antifungal activity against Candida albicans CBS 562 infected in ICR mouse assessed as fungal burden in mouse spleen at 7 mg/kg after 24 hrs; type: functional, organism-based
Mus musculus [4] = experiment: Metabolic stability in ICR mouse at 1 mg/kg, iv after 48 hrs by HPLC analysis; type: ADME, organism-based; conditions: in vivo
Candida albicans [5] = experiment: Antifungal activity against Candida albicans CBS 562 infected in ICR mouse assessed as fungal burden in mouse kidney at 7 mg/kg after 24 hrs; type: functional, organism-based
[6] = Volume of distribution in ICR mouse at 1 mg/kg, iv after 24 hrs by HPLC analysis; type: ADME, organism-based; conditions: in vivo
Mus musculus [7] = experiment: AUC(0 to 24 hrs) in ICR mouse at 1 mg/kg, iv after 24 hrs by HPLC analysis; type: ADME, organism-based; parameters: dose 1 mg/kg, time < 24 hr, route intravenous; conditions: in vivo
MEF [8] = experiment: Cytotoxicity against mouse MEF cells assessed as cell viability after 24 hrs by MTT assay; type: cell-based
[9] = Fraction unbound in ICR mouse plasma by HPLC analysis; type: ADME, cell-free
Candida albicans [10] = experiment: Antifungal activity against Candida albicans CBS 562 infected in ICR mouse assessed as fungal burden in mouse kidney at 3.5 mg/kg after 24 hrs; type: functional, organism-based
[11] = Clearance in ICR mouse at 1 mg/kg, iv after 24 hrs by HPLC analysis; type: ADME, organism-based; conditions: in vivo
Rhizopus arrhizus = experiment: Antifungal activity against Rhizopus oryzae after 48 hrs by CLSI-M27-A3 method; type: functional
Candida albicans [12] = experiment: Antifungal activity against Candida albicans CBS 562 infected in ICR mouse assessed as increase in survival rate of animal at 3.5 mg/kg after 24 days; type: functional, organism-based
[13] = Solubility of compound in saline by HPLC analysis; type: physicochemical
[14] = Toxicity against human RBC assessed as hemolytic activity at 6 ug/ml after 1 to 21 hrs; type: cell-based; conditions: erythrocyte
Candida albicans [15] = experiment: Antifungal activity against Candida albicans CBS 562 infected in ICR mouse assessed as increase in survival rate of animal at 7 mg/kg after 24 days; type: functional, organism-based
Candida albicans [16] = experiment: Antifungal activity against Candida albicans after 48 hrs by CLSI-M27-A3 method; type: functional
Candida albicans [17] = experiment: Antifungal activity against Candida albicans CBS 562 assessed as viable cells at 2 times MIC after 2 hrs by time kill analysis relative to control; type: functional
Mus musculus [18] = experiment: Metabolic stability in ICR mouse assessed as hydrolysis at 1 mg/kg, iv after 24 hrs by HPLC analysis; type: ADME, organism-based; conditions: in vivo
[19] = Mean residence time(0 to 24 hrs) in ICR mouse at 7.5 mg/kg, iv after 24 hrs by HPLC analysis; type: ADME, organism-based; conditions: in vivo
Candida albicans [20] = experiment: Antifungal activity against Candida albicans CBS 562 infected in ICR mouse assessed as fungal burden in mouse kidney at 1 mg/kg after 24 hrs; type: functional, organism-based
Pichia kudriavzevii = experiment: Antifungal activity against Candida krusei after 48 hrs by CLSI-M27-A3 method; type: functional
Candida albicans [21] = experiment: Antifungal activity against Candida albicans CBS 562 infected in ICR mouse assessed as increase in survival rate of animal at 1.75 mg/kg after 24 days; type: functional, organism-based
Candida albicans [22] = experiment: Antifungal activity against Candida albicans CBS 562 infected in ICR mouse assessed as fungal burden in mouse spleen at 1 mg/kg after 24 hrs; type: functional, organism-based
[23] = Elimination half life in ICR mouse at 1 mg/kg, iv by HPLC analysis; type: ADME, organism-based; conditions: in vivo, read-out: beta t1/2 (converted)
Aspergillus niger = experiment: Antifungal activity against Aspergillus niger after 48 hrs by CLSI-M27-A3 method; type: functional
Candida albicans [24] = experiment: Antifungal activity against Candida albicans CBS 562 infected in ICR mouse assessed as fungal burden in mouse spleen at 1.75 mg/kg after 24 hrs; type: functional, organism-based
Aspergillus terreus = experiment: Antifungal activity against Aspergillus terreus after 48 hrs by CLSI-M27-A3 method; type: functional
Aspergillus flavus = experiment: Antifungal activity against Aspergillus flavus after 48 hrs by CLSI-M27-A3 method; type: functional
Candida albicans [25] = experiment: Antifungal activity against Candida albicans CBS 562 infected in ICR mouse assessed as fungal burden in mouse spleen at 3.5 mg/kg after 24 hrs; type: functional, organism-based
Aspergillus fumigatus = experiment: Antifungal activity against Aspergillus fumigatus after 48 hrs by CLSI-M27-A3 method; type: functional
Candida albicans [26] = experiment: Antifungal activity against Candida albicans CBS 562 infected in ICR mouse assessed as increase in survival rate of animal at 1 mg/kg after 24 days; type: functional, organism-based
Candida albicans [27] = experiment: Antifungal activity against Candida albicans CBS 562 infected in ICR mouse assessed as fungal burden in mouse kidney at 1.75 mg/kg after 24 hrs; type: functional, organism-based
[28] = Chemical stability of compound in phosphate buffer saline assessed as hydrolysis after 24 hrs by HPLC analysis; type: physicochemical; conditions: read-out: Drug degradation
In short: (§1)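 Conjugate incubated in phosphate-buffered saline; samples taken at 4 h and after prolonged incubation to 24 h; percent hydrolysis determined by HPLC.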

Serum = experiment: Metabolic stability in mouse serum assessed as hydrolysis after 24 hrs by HPLC analysis; type: ADME
[29] = AUC(0 to 24 hrs) in ICR mouse at 7.5 mg/kg, iv after 24 hrs by HPLC analysis; type: ADME, organism-based; parameters: time < 24 hr, dose 7.5 mg/kg, route intravenous; conditions: in vivo
[30] = Mean residence time(0 to 24 hrs) in ICR mouse at 1 mg/kg, iv after 24 hrs by HPLC analysis; type: ADME, organism-based; conditions: in vivo
[31] = Elimination rate constant in ICR mouse at 7.5 mg/kg, iv by HPLC analysis; type: ADME, organism-based; conditions: in vivo
Mus musculus [32] = experiment: Metabolic stability in ICR mouse assessed as hydrolysis at 7.5 mg/kg, iv after 24 hrs by HPLC analysis; type: ADME, organism-based; conditions: in vivo
MEF [33] = experiment: Cytotoxicity against mouse MEF cells assessed as cell viability at 1000 ug/ml after 24 hrs by MTT assay; type: cell-based
[34] = Volume of distribution in ICR mouse at 7.5 mg/kg, iv after 24 hrs by HPLC analysis; type: ADME, organism-based; conditions: in vivo
[35] = Clearance in ICR mouse at 7.5 mg/kg, iv after 24 hrs by HPLC analysis; type: ADME, organism-based; conditions: in vivo
[36] = Chemical stability of compound in phosphate buffer saline assessed as hydrolysis after 4 hrs by HPLC analysis; type: physicochemical; in short: as §1
[37] = Elimination half life in ICR mouse at 7.5 mg/kg, iv by HPLC analysis; type: ADME, organism-based; conditions: in vivo, read-out: beta t1/2 (converted)
Mus musculus [38] = experiment: Metabolic stability in ICR mouse at 7.5 mg/kg, iv after 48 hrs by HPLC analysis; type: ADME, organism-based; conditions: in vivo

C[C@@H]1[C@H](O)[C@@H](C)/C=C/C=C/C=C/C=C/C=C/C=C/C=C/[C@H](O[C@@H]2O[C@H](C)[C@@H](O)[C@H](N)[C@@H]2O)C[C@@H]2O[C@](O)(C[C@@H](O)C[C@@H](O)[C@H](O)CC[C@@H](O)C[C@@H](O)CC(=O)O[C@H]1C)C[C@H](O)[C@H]2C(=O)O [AMPHOTERICIN B]
MTD [1]: 1.1 mg/kg
k el [2]: 1.19e-05 s⁻¹
Activity (Candida albicans [3]): Active
Stability (Mus musculus [4]): Unstable
Activity (Candida albicans [5]): Active
Vd [6]: 0.006 L
AUC (Mus musculus [7]): 63.983 µg·h/mL
IC50 (MEF [8]): 6.6 µg/mL (≈ 7.14 µM)
fraction unbound [9]: 0.11
Activity (Candida albicans [10]): Active
clearance [11]: 0.00417 mL/min
MFC (Rhizopus arrhizus): 250 µg/mL (≈ 271 µM)
MIC (Rhizopus arrhizus): 0.25 µg/mL (≈ 0.271 µM)
Activity (Candida albicans [12]): Active
solubility [13]: < 1 µg/mL
Activity [14]: Toxic
Activity (Candida albicans [15]): Active
MFC (Candida albicans [16]): 0.5 µg/mL (≈ 0.541 µM)
MIC (Candida albicans [16]): 0.25 µg/mL (≈ 0.271 µM)
Activity (Candida albicans [17]): 100%
Stability (Mus musculus [18]): Stable
MRT last [19]: 9.66 h
Activity (Candida albicans [20]): Active
MFC (Pichia kudriavzevii): 1 µg/mL (≈ 1.08 µM)
MIC (Pichia kudriavzevii): 0.5 µg/mL (≈ 0.541 µM)
Activity (Candida albicans [21]): Active
Activity (Candida albicans [22]): Active
half-life [23]: 16 h
MFC (Aspergillus niger): 0.5 µg/mL (≈ 0.541 µM)
MIC (Aspergillus niger): 0.5 µg/mL (≈ 0.541 µM)
Activity (Candida albicans [24]): Active
MFC (Aspergillus terreus): 4 µg/mL (≈ 4.33 µM)
MIC (Aspergillus terreus): 2 µg/mL (≈ 2.16 µM)
MFC (Aspergillus flavus): 0.5 µg/mL (≈ 0.541 µM)
MIC (Aspergillus flavus): 0.5 µg/mL (≈ 0.541 µM)
Activity (Candida albicans [25]): Active
MFC (Aspergillus fumigatus): 0.5 µg/mL (≈ 0.541 µM)
MIC (Aspergillus fumigatus): 0.25 µg/mL (≈ 0.271 µM)
Activity (Candida albicans [26]): Active
Activity (Candida albicans [27]): Active

COC(=O)[C@H]1[C@@H]2C[C@@H](O[C@@H]3O[C@H](C)[C@@H](O)[C@H](NC(=O)CCOCCOCCOCCOCCOCCOCCOCCOCCN)[C@@H]3O)/C=C/C=C/C=C/C=C/C=C/C=C/C=C/[C@H](C)[C@@H](O)[C@@H](C)[C@H](C)OC(=O)C[C@H](O)C[C@H](O)CC[C@@H](O)[C@H](O)C[C@H](O)C[C@](O)(C[C@@H]1O)O2
MTD [1]: 42 mg/kg
degraded at 24 h [28]: 0.8%
Activity (Candida albicans [3]): Active
Activity (Candida albicans [5]): Active
fraction unbound [9]: 0.9
Activity (Candida albicans [10]): Active
MFC (Rhizopus arrhizus): 4000 µg/mL (≈ 2940 µM)
MIC (Rhizopus arrhizus): 4 µg/mL (≈ 2.94 µM)
Activity (Candida albicans [12]): Active
solubility [13]: 700 µg/mL (≈ 514 µM)
Activity [14]: Non-toxic
Stability (Serum): Stable
Activity (Candida albicans [15]): Active
MFC (Candida albicans [16]): 2 µg/mL (≈ 1.47 µM)
MIC (Candida albicans [16]): 1 µg/mL (≈ 0.734 µM)
Activity (Candida albicans [17]): 100%
AUC(0-t) at 24 h [29]: 421 µg·h/mL
MRT last [30]: 5.43 h
Activity (Candida albicans [20]): Active
MFC (Pichia kudriavzevii): 4 µg/mL (≈ 2.94 µM)
MIC (Pichia kudriavzevii): 2 µg/mL (≈ 1.47 µM)
Activity (Candida albicans [21]): Active
k el [31]: 6.11e-05 s⁻¹
Activity (Candida albicans [22]): Active
Stability (Mus musculus [32]): Stable
Activity (MEF [33]): Non-toxic
Vd [34]: 0.002 L
clearance [35]: 0.00847 mL/min
MFC (Aspergillus niger): 2 µg/mL (≈ 1.47 µM)
MIC (Aspergillus niger): 2 µg/mL (≈ 1.47 µM)
Activity (Candida albicans [24]): Active
MFC (Aspergillus terreus): 16 µg/mL (≈ 11.8 µM)
MIC (Aspergillus terreus): 16 µg/mL (≈ 11.8 µM)
MFC (Aspergillus flavus): 2 µg/mL (≈ 1.47 µM)
MIC (Aspergillus flavus): 2 µg/mL (≈ 1.47 µM)
Activity (Candida albicans [25]): Active
Stability [36]: Stable
MFC (Aspergillus fumigatus): 2 µg/mL (≈ 1.47 µM)
MIC (Aspergillus fumigatus): 1 µg/mL (≈ 0.734 µM)
half-life [37]: 3.15 h
Activity (Candida albicans [26]): Active
Activity (Candida albicans [27]): Active
Stability (Mus musculus [38]): Unstable

C[C@@H]1[C@H](O)[C@@H](C)/C=C/C=C/C=C/C=C/C=C/C=C/C=C/[C@H](O[C@@H]2O[C@H](C)[C@@H](O)[C@H](NC(=O)CCOCCOCCOCCOCCOCCOCCOCCOCCN)[C@@H]2O)C[C@@H]2O[C@](O)(C[C@@H](O)C[C@@H](O)[C@H](O)CC[C@@H](O)C[C@@H](O)CC(=O)O[C@H]1C)C[C@H](O)[C@H]2C(=O)O
MTD [1]: 22 mg/kg
degraded at 24 h [28]: 0.5%
IC50 (MEF [8]): 280 µg/mL (≈ 208 µM)
MFC (Rhizopus arrhizus): 8000 µg/mL (≈ 5940 µM)
MIC (Rhizopus arrhizus): 8 µg/mL (≈ 5.94 µM)
solubility [13]: 5500 µg/mL (≈ 4080 µM)
Activity [14]: Toxic
MFC (Candida albicans [16]): 4 µg/mL (≈ 2.97 µM)
MIC (Candida albicans [16]): 1 µg/mL (≈ 0.742 µM)
MFC (Pichia kudriavzevii): 8 µg/mL (≈ 5.94 µM)
MIC (Pichia kudriavzevii): 4 µg/mL (≈ 2.97 µM)
MFC (Aspergillus niger): 1 µg/mL (≈ 0.742 µM)
MIC (Aspergillus niger): 1 µg/mL (≈ 0.742 µM)
MFC (Aspergillus terreus): 32 µg/mL (≈ 23.7 µM)
MIC (Aspergillus terreus): 32 µg/mL (≈ 23.7 µM)
MFC (Aspergillus flavus): 4 µg/mL (≈ 2.97 µM)
MIC (Aspergillus flavus): 4 µg/mL (≈ 2.97 µM)
Stability [36]: Stable
MFC (Aspergillus fumigatus): 4 µg/mL (≈ 2.97 µM)
MIC (Aspergillus fumigatus): 4 µg/mL (≈ 2.97 µM)
